Compounds with a hit are over-represented: about 2.7% of the library has one in this group of screens.
p97 inhibitor: human p97 ATPase inhibition; 220,000 tested, 0.42% active; P55072; recombinant p97 ATPase, Kinase-Glo ATP luminescence, 3 h; inhibition, % at 8 µM; in the data active = inhibition above about 15%;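 also: 0% = DMSO vehicle and 100% = wells lacking enzyme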
RBBP9 inh: human RBBP9 hydrolase inhibition; recombinant RBBP9, FP-Rh probe fluorescence polarization; O75884; inhibition, % at 7.94 µM; 220,000 tested, 0.2% active; AID 1515;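 active = inhibition above the campaign mean of all tested compounds plus 3 SD, cut at about 14% in these data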;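 also: plate controls were DMSO wells with RBBP9 for no effect and wells lacking RBBP9 protein for full effect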
Target sequence (O75884 whole entry, looked up): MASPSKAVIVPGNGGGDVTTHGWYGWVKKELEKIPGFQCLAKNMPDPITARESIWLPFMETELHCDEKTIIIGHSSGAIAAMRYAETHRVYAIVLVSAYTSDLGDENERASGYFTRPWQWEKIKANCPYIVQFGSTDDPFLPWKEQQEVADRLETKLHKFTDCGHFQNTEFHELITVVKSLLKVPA
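System: RBBP9 protein / Quantity: 2.5 µM RBBP9 dispensing solution, before mixing / Also added: Serine-hydrolase probe FP-Rh, 375 nM pre-mixing / Dosing: 7.94 µM single dose, 0.794% DMSO / Timing: enzyme-compound preincubation 30 min, then probe labeling 45 min, 25 °C / Signal: FP readout at 525/598 nm / Controls: DMSO-treated enzyme wells and wells lacking RBBP9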
TNF death inh: inhibitors of TNF-alpha induced necroptosis in Jurkat FADD-/- cells | Jurkat FADD-/- TNF necroptosis rescue, ATP luminescence, 24 h; 0 = TNF only, 100 = no-TNF cells | activation (protection from cell death), % at 10 µM | 220,000 tested, 0.068% active;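 active = activation, meaning protection from cell death, of at least 50% relative to plate controls; inactive = activation below 50%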;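 also: necroptosis triggered by 40 ng/mL TNF-alpha added together with compound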
Wee1 stabilizer: blocks degradation of human Wee1 kinase. P30291. reporter increase, % at 5 µM. 220,000 tested, 1.2% active. AID 1321. HeLa Luc-Wee1K328M stability, luciferase luminescence; 100% = proteasome inhibitor MG132 effect;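 active = activation above the mean of all tested compounds plus 3 SD, set per screening run, cut at about 8.8% in these data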;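 also: cells exposed to compound for 20 h before luminescence read; 0% = DMSO alone and 100% = MG132 at 30 µM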
PfM18AAP inh-1: PfM18AAP enzyme inhibition | recombinant PfM18AAP, H-Glu-NHMec fluorogenic cleavage | inhibition, % at 7.35 µM | 290,000 tested, 1.2% active | AID 1822;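 active = inhibition above the campaign mean inhibition over all tested compounds plus 3 SD, cut at about 28% in these data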;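 also: 0% = plate median of test compound wells and 100% = 2 mM ZnCl2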
L929 necroptosis: blocks zVAD induced death of L929 cells; L929 zVAD necroptosis rescue, ATP luminescence, 24 h; with zVAD 60 µM; viability rescue, % at 10 µM; 220,000 tested, 0.38% active; AID 1377;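 active = activation, scaled between plate controls, above about 75%, limit read from the data; inactive = activation under that limit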;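 also: 0% = zVAD with DMSO and 100% = DMSO alone without zVAD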
PfM18AAP inh-2: PfM18AAP inhibition, confirmation; recombinant PfM18AAP, H-Glu-NHMec fluorogenic cleavage; shares compounds with PfM18AAP inh-1; AID 2170; inhibition, % at 7.35 µM; 2,400 tested, 28% active;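 active = mean inhibition over replicate wells above the hit cutoff set for the earlier primary screen, cut at about 29% in these data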;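 also: 0% = median of test compound wells and 100% = 2 mM ZnCl2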
CTSL1 counter: Cathepsin L (human) inhibition, confirmation | purified cathepsin L1, Z-Leu-Arg-MCA fluorescence | shares compounds with PfM18AAP inh-1 | 2,400 tested, under 10 active | AID 2178 | inhibition, % at 5.96 µM;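 active = average inhibition across replicates above the hit cutoff set in the earlier primary screen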;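 also: 0% = median of test compound wells and 100% = Z-Phe-Ala-diazomethylketone 1 µM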
Target sequence (P07711 whole entry, looked up): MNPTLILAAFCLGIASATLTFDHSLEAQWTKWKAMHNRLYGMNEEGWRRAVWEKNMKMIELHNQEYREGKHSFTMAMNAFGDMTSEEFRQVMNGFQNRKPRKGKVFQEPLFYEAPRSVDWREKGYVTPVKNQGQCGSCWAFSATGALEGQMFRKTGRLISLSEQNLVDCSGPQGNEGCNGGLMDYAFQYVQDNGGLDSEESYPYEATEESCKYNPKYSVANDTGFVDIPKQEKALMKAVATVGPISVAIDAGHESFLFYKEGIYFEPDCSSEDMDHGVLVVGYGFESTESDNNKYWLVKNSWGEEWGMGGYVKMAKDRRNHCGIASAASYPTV
* = called active by the depositor; x = not tested or not shown.

SMILES | p97 inhibitor | RBBP9 inh | TNF death inh | Wee1 stabilizer | PfM18AAP inh-1 | L929 necroptosis | PfM18AAP inh-2 | CTSL1 counter
CCOC(=O)c1ccc(NC(=O)Nn2cnnc2)cc1 | x | x | x | x | 72* | x | 64* | 1
Cc1cc(C)c(-n2c(SCCS(=O)(=O)c3ccc(F)cc3)n[nH]c2=O)c(C)c1 | 3 | 4 | 3 | 0 | 41* | 1 | -40 | 1
O=C(Nc1ccccc1C(=O)NC(Cc1ccccc1)C(=O)NC1CCCCC1)c1ccccc1 (centres undefined) | 0 | -7 | 3 | 2 | -11 | 0 | x | x
Cc1cccc(N2CCN(C(=O)C3CCC(=O)N(Cc4ccccc4F)C3)CC2)c1C (centres undefined) | x | x | x | x | 8 | x | x | x
O=C1c2ccccc2C(=O)N1c1ncn[nH]1 | 2 | 0 | -2 | -1 | 44* | 1 | -4 | -2
CCn1cc(CN2CCC(n3nccc3NC(=O)C(OC)c3ccccc3)CC2)cn1 (centres undefined) | x | x | x | x | -10 | x | x | x
COC(=O)CN(n1cnnc1)S(=O)(=O)c1ccc(C)cc1 | 2 | -5 | 0 | -1 | 84* | 0 | 79* | -13
CCOC1OC(=O)C(Cl)=C1Nc1cc(C)ccc1C (centres undefined) | -3 | -5 | -1 | -1 | 9 | 4 | x | x
CCOc1ccc(C(=S)N2CCN(C)CC2)cc1 | 3 | -6 | 1 | 0 | 48* | 1 | 4 | 0
Clc1cnc(N/N=C/c2ccco2)c(Cl)c1 | -7 | -3 | 19 | 3 | 47* | 0 | -29 | -5
O=C(O)[C@@H]1[C@@H]2C[C@@H]2CN1c1ncccc1[N+](=O)[O-] | 2 | 0 | -1 | 3 | 13 | 0 | x | x
COc1cccc(CNC(=O)C(=O)NCC(c2ccco2)N2CCOCC2)c1 (centres undefined) | 2 | -10 | 0 | 1 | 4 | 1 | x | x
COc1ccc(NC(=S)N2CCC(N(C)CC3CCCO3)CC2)cc1Cl (centres undefined) | 6 | -6 | 3 | -4 | 16 | 0 | x | x
CC(C)(C)c1cc(C(=S)N2CCN(CCO)CC2)cc(C(C)(C)C)c1O | -6 | 0 | -1 | -2 | 36* | 0 | -7 | 2
Oc1c(Br)cc(/C=N/Nc2nncc3ccccc23)cc1Br | x | x | x | x | 33* | x | 10 | 4
COc1ccc(C(=O)CSc2nnc(CC(=O)Nc3ccccc3OC)n2C)cc1 | 0 | -3 | 3 | 0 | 0 | 2 | x | x
Cc1ccc(NC(=O)Nc2ncnc3nc[nH]c23)cc1 | 0 | 8 | -7 | 5 | 1 | 29 | x | x
COc1cc(/C=N/Nc2ncc(C(F)(F)F)cc2Cl)cc(OC)c1O | -2 | -3 | 0 | -1 | 35* | 0 | 31* | 2
CCCN(C(=O)CCl)C1=CCCCC1 | 3 | -3 | 2 | 2 | 4 | 2 | x | x
COc1ccc2[nH]c(=O)c(CN(C(=O)c3cccnc3)c3ccccc3C)cc2c1 | 5 | -3 | 2 | 2 | 1 | -1 | x | x
O=C(Nc1ccc(N2CCN(C(=O)c3ccccc3F)CC2)cc1)c1ncn[nH]1 | 3 | -1 | 3 | -3 | 39* | 16 | 22 | 5
COC(=O)/C=c1\sc2ncnn2c1=O | 2 | 1 | -3 | 9 | 38* | -1 | -30 | -2
Cc1ccc(-c2cn(-c3ccccc3F)c(=S)[nH]2)cc1 | x | x | x | x | 10 | x | x | x
Cc1cc(C)c2nc(NNC(=O)c3ccc(S(=O)(=O)N4CCc5ccccc5C4)cc3)sc2c1 | -5 | -6 | -22 | -1 | 36* | x | -45 | 3
Cn1c(=O)[nH]c(=O)c2c1[nH]c(=S)n2CCCc1ccccc1 | x | x | x | x | 58* | x | 41* | 2
O=C(Cc1nnc(NC(=O)c2ccccc2)s1)N/N=C\c1ccc(O)c(O)c1 | x | x | x | x | 57* | x | 38* | 0
Nc1nc(Nc2ccc(Cl)cc2)n[nH]1 | 6 | -6 | 0 | 0 | 32* | 2 | 0 | -2
CCN(CC)S(=O)(=O)c1cc([N+](=O)[O-])ccc1NNC(=O)Nc1ccc(F)cc1 | 3 | -7 | 3 | -1 | 37* | 1 | 29* | 4
CSc1sc(C(=O)NCC2CC2)cc1S(=O)(=O)C(C)C | 3 | 2 | 1 | -1 | 0 | 0 | x | x

Source: PubChem BioAssay (several laboratories)
